This is an account of results in ChEMBL document CHEMBL1121639, “Analgesic narcotic antagonists. 5. 7,7-Dimethyldihydrocodeinones and 7,7-dimethyldihydromorphinones” (1981).

Assay [1] deals with Rattus norvegicus. Put plainly: Compound was tested for analgesic agonist activity in heat stimulus rat tail-flick assay on subcutaneous administration; Inactive at 25 umol/kg. The class given is functional, organism-based. A digest of the protocol:
(§1)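 Test agents given as solutions: salts in distilled water; free bases dissolved by adding 1 N HCl, then further diluted.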
For orientation: In hot-plate and tail-flick tests a longer latency is read as antinociception.

The subject of assay [2] is Mus musculus. Put plainly: Compound was tested for the analgesic agonist activity in acetic acid induced mouse writhing assay on subcutaneous administration; Inactive at 25 umol/kg. The class given is functional, organism-based. A digest of the protocol:
as §1
On the technique in general: In writhing tests, fewer writhes than in controls are read as antinociception.

Assay [3] concerns Rattus norvegicus. Description: Analgesic agonist activity in heat stimulus rat tail-flick assay on subcutaneous administration. It counts as functional. To be noted: sc. A digest of the protocol: as §1
Assay [4] relates to Mus musculus. Description: Analgesic agonist activity in acetic acid induced mouse writhing assay, subcutaneous administration. To be noted: sc. The class given is functional. A digest of the protocol:
as §1

For assay [5], the species on record is Rattus norvegicus. Description: Narcotic antagonist activity against an ED80 of morphine in the modified rat tail-flick assay. The class given is functional.
Assay [6] concerns Mus musculus. Description: Compound was tested for the analgesic agonist activity in acetic acid induced mouse writhing assay on subcutaneous administration; Inactive at 20 umol/kg. It counts as functional, organism-based. A digest of the protocol:
as §1

In assay [7] the test system is Mus musculus. Put plainly: Compound was tested for the analgesic agonist activity in acetic acid induced mouse writhing assay on subcutaneous administration; Inactive at 25 umol/kg. It counts as functional, organism-based. An outline of the steps:
as §1

The test system of assay [8] is Rattus norvegicus. Put plainly: Compound was tested for analgesic agonist activity in heat stimulus rat tail-flick assay on subcutaneous administration; Inactive at 25 mg/kg. It counts as functional, organism-based. Set-up: dose 25 mg/kg. An outline of the steps: as §1
Assay [9] deals with Mus musculus. Put plainly: Compound was tested for the analgesic agonist activity in acetic acid induced mouse writhing assay on subcutaneous administration; Inactive at 16 umol/kg. The class given is functional, organism-based. An outline of the steps: as §1
In assay [10] the test system is Mus musculus. Put plainly: Compound was tested for the analgesic agonist activity in acetic acid induced mouse writhing assay on subcutaneous administration; Inactive at 23 umol/kg. It counts as functional, organism-based. A digest of the protocol: as §1
Assay [11] deals with Mus musculus. Put plainly: Compound was tested for the analgesic agonist activity in acetic acid induced mouse writhing assay on subcutaneous administration; Inactive at 28 umol/kg. The class given is functional, organism-based. An outline of the steps:
as §1

Assay [12] has as its system Rattus norvegicus. Put plainly: Compound was tested for the analgesic agonist activity in heat stimulus rat tail-flick assay; Inactive at 26 umol/kg. The class given is functional, organism-based. A digest of the protocol:
as §1

For assay [13], the system named is Mus musculus. Put plainly: Compound was tested for the analgesic agonist activity in acetic acid induced mouse writhing assay on subcutaneous administration; Inactive at 26 umol/kg. The class given is functional, organism-based. An outline of the steps: as §1

The source made the active and inactive calls. The rule behind the calls is not given here. A value given as a limit tells only on which side of the number the result lay.

Broadly, the ED50 is the dose that gives a 50% effect, or the effect in half of the subjects. With `CC[C@@H]1C2[C@H]3Cc4ccc(OC)c5c4[C@@]2(CCN3C)[C@@H](O5)[C@H](O)C1(CO)CO` (some centres undefined), the ED50 entry in assay [1] and in [2] was “inactive” throughout. As for `COc1ccc2c3c1O[C@H]1[C@@H]4OC[C@]4(C)CC4[C@@H](C2)N(C)CC[C@@]341` (some centres undefined), the ED50 in [3] was over 30 µmol/kg; in assay [4], 1.9 µmol/kg. Take `COc1ccc2c3c1O[C@H]1C(=O)C(C)(C)CC4[C@@H](C2)N(CC2CC2)CC[C@@]341` (some centres undefined): the median effective dose (ED50) in assay [4] amounted to 5.3 µmol/kg; in assay [5], 6.7 µmol/kg.

On to `CC[C@@H]1C2[C@H]3Cc4ccc(OC)c5c4[C@@]2(CCN3CC2CC2)[C@@H](O5)C(=O)C1(C)C` (some centres undefined), for which the ED50 entry in assay [6] is “inactive”. In assay [5], the ED50 was over 20 µmol/kg.

Regarding `CC[C@@H]1C2[C@H]3Cc4ccc(O)c5c4[C@@]2(CCN3C)[C@@H](O5)C(=O)C1(C)C` (some centres undefined), the results for the ED50 in [3] and in assay [4] were 0.62 µmol/kg and 0.6 µmol/kg, respectively. Regarding `COc1ccc2c3c1O[C@H]1[C@H](O)C(CO)(CO)CC4[C@@H](C2)N(C)CC[C@@]341` (some centres undefined), the ED50 entry in [7] and in assay [8] was “inactive” in each case.

With `CC[C@@H]1C2[C@H]3Cc4ccc(O)c5c4[C@@]2(CCN3CC2CC2)[C@@H](O5)C(=O)C1(C)C` (some centres undefined), in assay [9], the ED50 result was “inactive”. The compound further registered an ED50 in [5] of 2.4 µmol/kg.

On to `COc1ccc2c3c1O[C@H]1[C@@H]4OC[C@]4(C)[C@H](C)C4[C@@H](C2)N(C)CC[C@@]341` (some centres undefined), for which the ED50 is over 23 µmol/kg in assay [3] and 1.8 µmol/kg in assay [4]. In the case of `COc1ccc2c3c1O[C@H]1C(=O)CC[C@H]4[C@@H](C2)N(C)CC[C@]314` [HYDROCODONE], the 50% effective dose (ED50) in assay [3] was determined as 5.2 µmol/kg; in [4], 2.4 µmol/kg. On to `COc1ccc2c3c1O[C@H]1C(=O)C(C)(C)[C@H](C)C4[C@@H](C2)N(CC2CC2)CC[C@@]341` (some centres undefined), for which the results for the median effective dose (ED50) in assay [4] and in assay [5] were over 26 µmol/kg and 7.3 µmol/kg, respectively. Turning to `CC[C@@H]1C2[C@H]3Cc4ccc(OC)c5c4[C@@]2(CCN3CC2CCC2)[C@@H](O5)C(=O)C1(C)C` (some centres undefined), the ED50 in assay [4] and in assay [5] was over 23 µmol/kg each time. In the case of `C[C@@H]1C2[C@H]3Cc4ccc(O)c5c4[C@@]2(CCN3CC2CC2)[C@@H](O5)C(=O)C1(C)C` (some centres undefined), the ED50 entry in [10] was “inactive”. This compound also gave an ED50 in assay [5] of 0.38 µmol/kg. Regarding `C[C@@H]1C2[C@H]3Cc4ccc(O)c5c4[C@@]2(CCN3CC2CCC2)[C@@H](O5)C(=O)C1(C)C` (some centres undefined), the ED50 in assay [4] and in assay [5] was over 25 µmol/kg each time. Regarding `CC(C)=CCN1CC[C@@]2(C)c3cc(O)ccc3C[C@@H]1[C@@H]2C`, the figures for the ED50 in assay [4] and in assay [5] were 13 µmol/kg and 36.4 µmol/kg, respectively. For the compound `CN1CC[C@]23c4c5ccc(O)c4O[C@H]2C(=O)C(C)(C)CC3[C@H]1C5` (some centres undefined), the ED50 was 0.99 µmol/kg in [3] and 0.19 µmol/kg in assay [4]. In the same order, the values of `COc1ccc2c3c1O[C@H]1[C@H](O)C(C)(C)[C@H](C)C4[C@@H](C2)N(C)CC[C@@]341` (some centres undefined) are 15.6 µmol/kg and 3.8 µmol/kg. `CC[C@@H]1C2[C@H]3Cc4ccc(OC)c5c4[C@@]2(CCN3C)[C@@H](O5)[C@@H]2OC[C@]12C` (some centres undefined): the ED50 in assay [3] was over 28 µmol/kg; in assay [4] it was 11.1 µmol/kg. For `COc1ccc2c3c1O[C@H]1[C@@H](O)C=C[C@H]4[C@@H](C2)N(C)CC[C@@]341` [CODEINE], the ED50 amounted to 75 µmol/kg in assay [3] and 10.3 µmol/kg in assay [4]. For `CC[C@@H]1C2[C@H]3Cc4ccc(OC)c5c4[C@@]2(CCN3C)[C@@H](O5)[C@H](O)C1(C)C` (some centres undefined), the median effective dose (ED50) in assay [3] is over 22 µmol/kg; in [4], 21.5 µmol/kg. Turning to `CC1(C)CC2[C@H]3Cc4ccc(O)c5c4[C@@]2(CCN3CC2CC2)[C@@H](O5)C1=O` (some centres undefined), the ED50 entry in assay [11] was “inactive”. Also, it took a dose of 1.2 µmol/kg to reach the 50% effect level in assay [5] (ED50). Regarding `Oc1ccc2c(c1)[C@@]13CCCC[C@@]1(O)[C@@H](C2)N(CC1CCC1)CC3` [BUTORPHANOL], the ED50 in assay [4] was 0.34 µmol/kg; in assay [5] it was 2 µmol/kg. In the same order, the values of `C[C@H]1[C@H]2Cc3ccc(O)cc3[C@]1(C)CCN2CC1CC1` [CYCLAZOCINE] are 0.41 µmol/kg and 0.81 µmol/kg. Consider `COc1ccc2c3c1O[C@H]1[C@H](O)C(CO)(CO)[C@H](C)C4[C@@H](C2)N(C)CC[C@@]341` (some centres undefined), for which the ED50 entry in [12] is “inactive”. In assay [4], this compound showed an ED50 of over 26 µmol/kg.

On to `COc1ccc2c3c1O[C@H]1[C@H](O)C(C)(C)CC4[C@@H](C2)N(C)CC[C@@]341` (some centres undefined), for which the median effective dose (ED50) was found to be 30.4 µmol/kg in assay [3] and 6.5 µmol/kg in assay [4]. `COc1ccc2c3c1O[C@H]1[C@@H](O)C(C)(C)CC4[C@@H](C2)N(C)CC[C@@]341` (some centres undefined) gave a median effective dose (ED50) in [4] of 12.7 µmol/kg. As to `COc1ccc2c3c1O[C@H]1C(=O)C(C)(C)[C@H](C)C4[C@@H](C2)N(C)CC[C@@]341` (some centres undefined), the ED50 in assay [3] turned out to be 4.2 µmol/kg; in assay [4], 2.5 µmol/kg. With `COc1ccc2c3c1O[C@H]1C(=O)C(C)(C)CC4[C@@H](C2)N(CC2CCC2)CC[C@@]341` (some centres undefined), in assay [13], the ED50 result is “inactive”. For the same compound, the ED50 in assay [5] was over 26 µmol/kg. Turning to `COc1ccc2c3c1O[C@H]1C(=O)C(C)(C)[C@H](C)C4[C@@H](C2)N(CC2CCC2)CC[C@@]341` (some centres undefined), the ED50 is 17.2 µmol/kg in assay [4] and 4.7 µmol/kg in assay [5].

In assay [3], `CN1CC[C@]23c4c5ccc(O)c4O[C@H]2C(=O)CC[C@H]3[C@H]1C5` [HYDROMORPHONE] registered an ED50 of 1.3 µmol/kg. `CC[C@@H]1C2[C@H]3Cc4ccc(O)c5c4[C@@]2(CCN3CC2CCC2)[C@@H](O5)C(=O)C1(C)C` (some centres undefined): the ED50 came to 18.5 µmol/kg in assay [4] and 2.8 µmol/kg in [5]. On to `CC[C@@H]1C2[C@H]3Cc4ccc(OC)c5c4[C@@]2(CCN3C)[C@@H](O5)C(=O)C1(C)C` (some centres undefined), for which the ED50 in [3] amounted to 13.9 µmol/kg; in assay [4], 4.4 µmol/kg. As for `CC1(C)CC2[C@H]3Cc4ccc(O)c5c4[C@@]2(CCN3CC2CCC2)[C@@H](O5)C1=O` (some centres undefined), the ED50 was 2.2 µmol/kg in assay [4] and over 24 µmol/kg in assay [5]. For `COc1ccc2c3c1O[C@H]1C(=O)C(C)(C)CC4[C@@H](C2)N(C)CC[C@@]341` (some centres undefined), the ED50 was 9.8 µmol/kg in assay [3] and 3.9 µmol/kg in [4].
